# According to paper PMC3356144 (Frontiers in Oncology, 2011):
# pIC50: −log10 of the molar value. Entries after “also recorded” stand apart in the source; their conditions may differ.
# Legend:
# [1] = tested on: human prostate cancer tissue; experiment: Displacement of 17e staining of prostate tissue by calyculin A; format: binding; conditions: calyculin A 1 μM pretreatment 10 min, then 17e 10 μM 1 h
# Summary of the method: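 Serial sections of human prostate tissue. One section stained with 10 μM test compound for 1 h. The adjacent section was pretreated with 1 μM calyculin A for 10 min before the same staining. Compound fluorescence intensity imaged and compared between paired sections.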
# PC-3 cells [2] = experiment: BrdU uptake assay, PC-3; format: cell-based, human
# Summary of the method: (§1)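 Cells seeded overnight in six-well plates: LNCaP 500,000/well, DU145 and PC-3 200,000/well. Treated with 1 μM test compound in serum-free medium for 24 h, then BrdU pulsed 1 h. Cells trypsinized, fixed in 4% formaldehyde 10 min, permeabilized, and labelled with FITC anti-BrdU 1 h at 25°C. Analysed by flow cytometry against untreated control; n = 3, mean ± SEM.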
# PC-3 cells [3] = experiment: Cell cycle analysis by FACS, PC-3; format: cell-based, human; conditions: 1 μM
# Summary of the method: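 PC-3 seeded at 200,000 cells/well in six-well plates overnight, then serum-starved 24 h. Treated with 1 μM test compound; controls kept in serum-free medium. Incubated 6, 24 or 48 h, then trypsinized, ethanol-fixed and analysed for cell-cycle distribution by FACS. Values averaged from three independent experiments.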
# LNCaP cells [4] = experiment: Growth inhibition; format: cell-based, human
# Summary of the method: (§2)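 LNCaP seeded at 20,000 cells/well overnight in RPMI with 10% FBS, 1% L-glutamine, 1% pen/strep and 0.1 nM DHT. CWR22Rv1 (20,000/well), DU145 and PC-3 (5,000/well) seeded in the same medium without DHT. Treated with test compound in serum-free medium, five wells per concentration, for 48 h; vehicle was 0.001% DMSO. Viability read by WST-8 after 2 h at 450 nm (reference 655 nm). Initial-plating value subtracted, percent growth versus control calculated, GI50 derived; n = 5, SEM.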
# LNCaP cells [5] = experiment: Analysis of actin disruption; format: cell-based, human; conditions: 2 h, 250 nM up to highest dose 5 μM
# Summary of the method: (§3)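 PC-3 seeded at 100,000 cells/dish in RPMI with 10% FBS and left to adhere 48 h. LNCaP seeded at 200,000 cells/dish and left 24 h in RPMI with 10% FBS and 0.1 nM DHT. Medium replaced with test compound (250 nM–5 μM) for 2 h. Cells fixed in 4% formaldehyde 10 min, permeabilized with 0.1% Triton X-100 30 min, stained with Alexa Fluor–phalloidin 10 min, then imaged against untreated controls.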
# PC-3 cells [6] = experiment: Cellular morphology after treatment; format: cell-based, human; conditions: PC-3, 1 μM, 24 h
# DU145 cells [7] = experiment: BrdU uptake assay, DU145; format: cell-based, human; conditions: DU145, 1 μM, 24 h
# Summary of the method: as §1
# CWR22Rv1 cells [8] = experiment: Cell cycle analysis by FACS, CWR22RV1; format: cell-based, human; conditions: CWR22RV1, 24 h
# Solubility = format: physicochemical
# LNCaP cells [9] = experiment: Cell cycle analysis by FACS, LNCaP; format: cell-based, human
# LNCaP cells [10] = experiment: BrdU uptake assay, LNCaP; format: cell-based, human; conditions: 1 μM, 24 h
# Summary of the method: as §1
# PC-3 cells [11] = experiment: Growth inhibition; format: cell-based; conditions: Homo sapiens, PC-3, 48 h, PC-3, 48 h treatment
# Summary of the method: as §2
# DU145 cells [12] = experiment: Growth inhibition; format: cell-based; conditions: Homo sapiens, DU-145, 48 h, DU145, 48 h treatment
# Summary of the method: as §2
# CWR22Rv1 cells [13] = experiment: Growth inhibition; format: cell-based; conditions: Homo sapiens, CWR22Rv1, 48 h, CWR22Rv1 (CWR), 48 h treatment
# Summary of the method: as §2
# PC-3 cells [14] = experiment: Analysis of actin disruption; format: cell-based, human
# Summary of the method: as §3
# PC-3 cells [15] = experiment: Chemotaxis assay; format: cell-based, human; conditions: IGF-1 attractant
# Summary of the method: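 96-well Boyden chamber with 8-μm porous membrane. 200,000 PC-3 cells per upper well in serum-free medium with test compound. Lower wells held IGF-1 plus the same compound concentration; serum-free medium served as negative control. Incubated overnight at 37°C, 5% CO2. Membrane fixed and Diff-Quik stained, upper-surface cells scraped off, absorbance read at 595 nm; n = 5, mean ± SEM.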
# [16] = target: MLCP purified from pig aorta smooth muscle (Sus scrofa, UniProt P61292); experiment: MLCP/32P-MLC dephosphorylation inhibition assay; format: biochemical
# Summary of the method: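 MLCP purified from pig aorta (PP1C plus truncated 60-kDa MYPT1). Substrate was chicken gizzard LC20 pre-labelled with [γ-32P]ATP. Reaction: 0.5 μM 32P-LC20, 50 nM MLCP, 0.1 nM okadaic acid, 1 mM DTT, 0.03% Brij35, 25 mM MOPS pH 7.0, with varied compound. Run 10 min at 30°C, stopped with TCA/BSA, released 32P counted. No-enzyme set as 0% and uninhibited as 100%; duplicates; IC50 by nonlinear regression.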
# MLCP purified from pig aorta smooth muscle, sequence (P61292 2-327 limits assumed): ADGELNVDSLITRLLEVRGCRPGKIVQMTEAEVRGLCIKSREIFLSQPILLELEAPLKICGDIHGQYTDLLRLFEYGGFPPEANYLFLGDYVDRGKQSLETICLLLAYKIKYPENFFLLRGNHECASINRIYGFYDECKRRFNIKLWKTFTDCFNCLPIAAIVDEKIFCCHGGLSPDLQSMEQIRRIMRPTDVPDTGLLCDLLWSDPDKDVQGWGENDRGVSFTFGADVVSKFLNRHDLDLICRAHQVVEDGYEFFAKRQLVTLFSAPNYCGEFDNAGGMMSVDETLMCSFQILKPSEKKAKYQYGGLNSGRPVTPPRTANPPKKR
smiles,measurement,setting,value
COC[C@@H]([C@H](O)[C@H](O)C(=O)NCC[C@H](C)c1nc(/C=C/C[C@@H]2O[C@]3(C[C@@H](O)[C@@H]2C)O[C@H]([C@H](C[C@H](O)[C@H](C)[C@H](O)[C@H](C)/C=C(C)/C(C)=C/C=C/C(C)=C\C#N)OC)[C@H](OP(=O)(O)O)C3(C)C)co1)N(C)C [calyculin A],Reduction in fluorescence intensity due to 17e (17e binding),[1],60%
"CN(C)c1cccc2c(S(=O)(=O)Oc3ccc(-c4csc(NC(=N)N)n4)cc3)cccc12 [17e, 5-dimethylamino-naphthalene-1-sulfonic acid 4-(2-guanidino-thiazol-4-yl)-phenyl ester]",Reduction in DNA synthesis as measured by BrdU uptake,PC-3 cells [2]; PC-3,10 fold
same,BrdU incorporation compared to control,"PC-3 cells [2]; PC-3, 1 μM, 24 h",~ 10%
same,Cell cycle effect,PC-3 cells [3]; 6 h,increased S and G2/M populations
same,Cell cycle effect,PC-3 cells [3]; 24 h,complete cell cycle arrest in the G2/M phase
same,Cell death (SubG1 population),PC-3 cells [3]; 48 h,increase in cells death
same,Cell cycle effect (G2/M arrest persistence),PC-3 cells [3]; through 48 h,continued unchanged
same,GI50 of CRPC cell lines compared to AD prostate cells,"LNCaP cells [4]; CRPC lines (CWR22Rv1, DU145, PC-3) versus LNCaP",four-fold lower
same,GI50,"LNCaP cells [4]; Homo sapiens, LNCaP, 48 h, 48 h treatment",~2 µM
same,F-actin disruption,LNCaP cells [5],did not show any disruption of the F-actin network; also recorded: no actin disruption; also recorded: did not demonstrate any F-actin disruption
same,Cellular morphology,PC-3 cells [6],became more spherical
same,BrdU incorporation compared to control,DU145 cells [7],~ 40%
same,Cell cycle effect,CWR22Rv1 cells [8],G2/M arrest
same,Solubility (relative),Solubility,higher solubility
same,Cell cycle effect,LNCaP cells [9],little change from control
same,DNA synthesis (BrdU incorporation),LNCaP cells [10],unaffected
same,GI50,PC-3 cells [11],~0.5 µM
same,GI50,DU145 cells [12],~0.5 µM
same,GI50,CWR22Rv1 cells [13],~0.5 µM
same,Actin disruption compared to control,"PC-3 cells [14]; PC-3, 2 h, 250 nM, 1 μM and 5 μM",increasing amounts of actin disruption
same,Concentration at which actin disruption begins,"PC-3 cells [14]; PC-3, 2 h treatment",250 nM
same,Migration of PC-3 cells,PC-3 cells [15]; 3 μM,reduced to the same level as wells that contained only serum free media
same,Migrated cells compared with IGF-1 alone,PC-3 cells [15]; 5 μM,three times fewer cells
same,Migration of PC-3 cells through the membrane,PC-3 cells [15]; increasing drug concentrations,dose dependent decrease
"N=C(N)Nc1nc(-c2ccc(NC(=O)c3ccc4ccccc4c3)cc2)cs1 [13h, naphthalene-2-carboxylic acid [4-(2-guanidino-thiazol-4-yl)-phenyl]-amide]",Solubility (relative),Solubility,much lower solubility than 17e
"N=C(N)Nc1nc(-c2ccc(OC(=O)c3ccc(-c4ccccc4)cc3)cc2)cs1 [13a, biphenyl-4-carboxylic acid 4-(2-guanidino-thiazol-4-yl)-phenyl ester]",pIC50,[16],4.13
"Nc1nc(-c2ccc(OC(=O)c3ccc(-c4ccccc4)cc3)cc2)cs1 [14a, biphenyl-4-carboxylic acid 4-(2-amino-thiazol-4-yl)-phenyl ester]",pIC50,[16],3.31
"COc1cccc(-c2ccc(C(=O)Oc3ccc(-c4csc(NC(=N)N)n4)cc3)cc2)c1 [10a, 3′-methoxy-biphenyl-4-carboxylic acid 4-(2-guanidino-thiazol-4-yl)-phenyl ester]",Solubility (relative),Solubility,much lower solubility than 17e
same,pIC50,[16],4.92
"COc1ccc(-c2csc(N=C(N)N)n2)cc1 [13m, N-[4-(4-methoxy-phenyl)-thiazol-2-yl]-guanidine]",pIC50,[16],3.08
